The test system of data set [1] is Rattus norvegicus. Briefly: Hypoglycemic activity in 48-hrs fasted rat assessed as decrease in blood glucose level at 300 mg/kg, po measured up to 4 hrs after drug administration. It is filed as functional, organism-based. Set-up: dose 300 mg/kg. In a few lines: (§1)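 Male rats of about 200 g were fasted 48 h. A zero-time tail-vein blood sample was taken on the morning of the test, then compound was given ip as a suspension in 0.9% saline or orally as a suspension in 0.5% tragacanth. Vehicle-only rats served as controls. Tail-vein blood was sampled at 1, 2 and 4 h for glucose.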

Data set [2] has as its system Rattus norvegicus. Briefly: Hypoglycemic activity in 48-hrs fasted rat assessed as decrease in blood glucose level at 300 mg/kg, ip measured up to 4 hrs after drug administration. Format: functional, organism-based. On the set-up: dose 300 mg/kg. The procedure, abridged: as §1
The test system of data set [3] is Rattus norvegicus. Kind of data set: Hypoglycemic activity in 48-hrs fasted rat assessed as decrease in blood glucose level at 200 mg/kg, po after 1 hr. It is filed as functional. The procedure, abridged: as §1
Data set [4] deals with Rattus norvegicus. Kind of data set: Hypoglycemic activity in 48-hrs fasted rat assessed as decrease in blood glucose level at 200 mg/kg, po after 2 hrs. It is filed as functional. In a few lines: as §1
Data set [5] has as its system Rattus norvegicus. Briefly: Hypoglycemic activity in 48-hrs fasted rat assessed as decrease in blood glucose level at 200 mg/kg, po after 4 hrs. Format: functional. The procedure, abridged: as §1
In data set [6] the test system is Rattus norvegicus. Kind of data set: Hypoglycemic activity in 48-hrs fasted rat assessed as decrease in blood glucose level at 200 mg/kg, ip after 1 hr. As to conditions: route intraperitoneal. It is filed as functional. In a few lines:
as §1

The test system of data set [7] is Rattus norvegicus. Briefly: Hypoglycemic activity in 48-hrs fasted rat assessed as decrease in blood glucose level at 200 mg/kg, ip after 2 hrs. It is filed as functional. Particulars: route intraperitoneal. The procedure, abridged:
as §1

Data set [8] deals with Rattus norvegicus. Briefly: Toxicity in 48-hrs fasted rat assessed as mortality at 200 mg/kg, ip after 4 hrs. It is filed as organism-based. Set-up: dose 200 mg/kg, route intraperitoneal. Particulars: in vivo. The procedure, abridged:
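Male rats, about 200 g, fasted 48 h before dosing. Given ip as a suspension in 0.9% saline; vehicle-only group run as controls. Tail-vein blood taken at time zero and at 1, 2 and 4 h after dosing.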

SMILES strings stand for the structures. Activity calls are given as the source filed them. The rule behind the calls is not given here.

In the case of `O=C(O)c1ncc(S)cc1S`, the outcome with Rattus norvegicus [1] and with Rattus norvegicus [2] was inactive.
As for `O=C(O)c1nc(C(=O)O)c(S)cc1S`, the outcome in the data set on Rattus norvegicus [1] and in the data set on Rattus norvegicus [2] was inactive.
For the molecule `O=C(O)c1nc2ccccc2cc1S`, the outcome in the data set with Rattus norvegicus [1] and in the data set on Rattus norvegicus [2] was inactive.
With `CCCCNC(=O)NS(=O)(=O)c1ccc(C)cc1` [TOLBUTAMIDE], the inhibition in vivo at 200 mg/kg in the data set on Rattus norvegicus [3] was determined as 28%; in the data set on Rattus norvegicus [4], 47%; with Rattus norvegicus [5] it was 48%.
As for `CCOC(=O)c1ncsc1S`, the outcome in the data set with Rattus norvegicus [1] and with Rattus norvegicus [2] was inactive.
On to `O=C(O)c1ncc2ccccc2c1S`, for which the result in the data set with Rattus norvegicus [1] and in the data set on Rattus norvegicus [2] was inactive.
Take `O=C(O)c1nccnc1S`: the result in the data set on Rattus norvegicus [1] and in the data set on Rattus norvegicus [2] was inactive.
For `O=C(O)c1[nH]c2ccccc2c1S`, the inhibition in vivo at 200 mg/kg in the data set on Rattus norvegicus [6] was determined as 45%; with Rattus norvegicus [7], 51%. Also, the Activity entry in the data set with Rattus norvegicus [8] is “Toxic”.
With `CS(=O)(=O)c1cccnc1C(=O)O`, the outcome with Rattus norvegicus [1] and in the data set with Rattus norvegicus [2] was inactive.
Consider `C[S+]([O-])c1cccnc1C(=O)O` (centres undefined), for which the outcome with Rattus norvegicus [1] and in the data set with Rattus norvegicus [2] was inactive.
For `O=C(O)c1ccc(S)c(C(=O)O)n1`, the result in the data set with Rattus norvegicus [1] and with Rattus norvegicus [2] was inactive.

Broadly, the inhibition in vivo is how much of the control response was suppressed.

The record behind these values is ChEMBL document CHEMBL3243938, “Mercapto heterocyclic carboxylic acids, analogues of 3-mercaptopicolinic acid” (J Med Chem, 1977).
